Laboratory results: ChEMBL document CHEMBL1914345 (Bioorg Med Chem Lett, 2011)

Key:
[1] = Inhibition of retinal rod CNGA1/CNGB1 expressed in Xenopus laevis oocytes assessed as blockade of cGMP-induced current at +50 mV holding potential by patch-clamp electrophysiology; assay type: cell-based; settings: oocyte; read-out: Kd(app)
Method in brief: (§1)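 Heteromeric retinal CNGA1 plus CNGB1 channels expressed in Xenopus laevis oocytes. Currents activated by 2 mM cGMP and recorded at both +50 and -50 mV. Apparent Kd taken by fitting current amplitudes to a single-binding-site block equation.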

[2] = Inhibition of retinal rod CNGA1/CNGB1 expressed in Xenopus laevis oocytes assessed as blockade of cGMP-induced current at -50 mV holding potential by patch-clamp electrophysiology; assay type: cell-based; settings: oocyte; read-out: Kd(app); method in brief: as §1
[3] = test system: Oocyte; experiment: Ratio of tetracaine Kd(app) to compound Kd(app) for retinal rod CNGA1/CNGB1 expressed in Xenopus laevis oocytes; assay type: cell-based
[4] = test system: Oocyte; experiment: Ratio of 2-(dimethylamino)ethyl 4-(octylamino)benzoate Kd(app) to compound Kd(app) for retinal rod CNGA1/CNGB1 expressed in Xenopus laevis oocytes; assay type: cell-based
[5] = Ratio of Kd(app) for sodium channel to Kd(app) for retinal rod CNGA1/CNGB1

Row | Kd [1] | Kd [2] | Ratio [3] | Ratio [4] | Ratio [5] | SMILES
1 | 8000 nM | 12600 nM | – | – | – | CCCCCCCCNc1ccc(C(=O)OCCN(C)C)cc1[N+](=O)[O-]
2 | 200 nM | 750 nM | 50 | 8 | – | CCCCCCCCNc1ccc(C(=O)OCCN(C)C)cc1F
3 | 500 nM | 1410 nM | – | – | – | CCCCCCCCNc1ccc(C(=O)OCCN(C)C)cc1C
4 | 5500 nM | 19600 nM | – | – | – | CCCCNc1ccc(C(=O)OCCN(C)C)cc1[N+](=O)[O-]
5 | – | – | – | – | 100 | CCCCNc1ccc(C(=O)OCC[N+](C)(C)CCCNCCCN)cc1
6 | 7800 nM | 28100 nM | – | – | – | CCCCNc1ccc(C(=O)OCCN(C)C)cc1C
7 | 4300 nM | 18300 nM | – | – | – | CCCCNc1ccc(C(=O)OCCN(C)C)cc1OC
8 | 1250 nM | 3000 nM | – | – | – | CCCCCCCCNc1ccc(C(=O)OCCN(C)C)cc1OC
9 | 140 nM | 380 nM | 50 | 8 | – | CCCCCCCCNc1ccc(C(=O)OCCN(C)C)cc1Cl
10 | 100 nM | 220 nM | 50 | 8 | – | CCCCCCCCNc1ccc(C(=O)OCCN(C)C)c(Cl)c1
11 | 800 nM | 1720 nM | – | – | – | CCCCCCCCNc1ccc(C(=O)OCCN(C)C)cc1
12 | 140 nM | 240 nM | 50 | 8 | – | CCCCCCCCNc1ccc(C(=O)OCCN(C)C)cc1Br
13 | 3000 nM | 12800 nM | – | – | – | CCCCNc1ccc(C(=O)OCCN(C)C)cc1Cl
